# Hits are enriched below; roughly 1.9% of the tested compounds scored in any of these assays.
# TLR4-MyD88 BLA = TLR4-MyD88 interaction inhibition in cells; O00206+Q99836; HeLa CL3-4 TLR4/MyD88 BLA complementation, FRET ratio; inhibition, % at 8.4 µM; actives 0.18% (n = 200,000); AID 861; in the data active = inhibition above about 25%;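 also: 0% = vehicle and 100% = reference inhibitor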
# TLR9-MyD88 block = blocks human TLR9 binding to MyD88; AID 504734; Q9NR96+Q99836; CHO BLA complementation TLR9-MyD88, CCF4 FRET ratio; inhibition, % at 4.98 µM; actives 0.21% (n = 340,000);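 active = inhibition above the mean over all tested compounds plus 3 SD, cut at about 21% in these data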;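 also: 0% = DMSO only wells and 100% = clavulanate BLA inhibitor control wells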
# NTR1 agonist = NTR1 (human) agonism | NTR1-U2OS beta-arrestin-GFP spot imaging, agonist mode | activation, % at 20 µM | actives 0.17% (n = 330,000) | AID 493036;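 active = activation at or above 40% of the spot to cytoplasm intensity ratio, with at least 20 cells analyzed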;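 also: 0% = DMSO without peptide and 100% = 100 nM NTR1 peptide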
# NOD2-RIPK2 inh = NOD2-RIPK2 protein interaction inhibition | AID 624267 | inhibition, % at 4.98 µM | CHO BLA complementation NOD2-RIPK2, CCF4 ratio | actives 0.38% (n = 360,000) | O43353; in the data active = inhibition above about 21%;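 also: 0% = vehicle only and 100% = reference blocker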
# MC4R barr agon = agonists of human melanocortin 4 receptor (MC4R) beta-arrestin; U2OS MC4R beta-arrestin complementation, luminescence; percent of melanotan II response, DMSO zero; actives 0.98% (n = 360,000); AID 540308; activation, % at 8.9 µM; P32245;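 active = activation above a per-plate cutoff, the mean activation of sample wells on that plate plus 3 SD, cut at about 8% in these data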
# MC4R antag cAMP = human MC4R antagonism in cAMP assay | P32245 | MC4R-expressing cells, MTII-stimulated cAMP, LANCE TR-FRET | inhibition, % at 6.5 µM | actives 0.48% (n = 360,000);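 active = inhibition above its plate's cutoff, the mean of tested wells on that plate plus 3 SD, cut at about 29% in these data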;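 also: 0% = Melanotan II alone and 100% = Melanotan II plus saturating MCL0020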
#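 Assay system: U2OS-MC4R stable cell line; Also added: Melanotan II; Technique: Eu-cAMP/anti-cAMP TR-FRET, emission 671 nm; Times: 30-min compound, 1-h challenge, 1-h detection, room temperature.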
# U2OS cAMP counter = counter-screen for MC4R antagonists: nonselective cAMP signaling inhibitors; actives 26% (n = 1,600); shares compounds with MC4R antag cAMP; inhibition, % at 6.5 µM; AID 602193; parental U2OS, forskolin cAMP, LANCE TR-FRET;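 active = mean inhibition over triplicates above the low-control well mean plus 3 SD, set per campaign, cut at about 13% in these data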;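 also: signal is single emission at 671 nm which falls as cellular cAMP rises; 0% = forskolin-stimulated wells and 100% = buffer without forskolin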
# MC4R cAMP antag = human MC4R cAMP antagonism confirmation; shares compounds with MC4R antag cAMP; MC4R-expressing cells, MTII-stimulated cAMP, TR-FRET; actives 27% (n = 1,600); AID 602195; inhibition, % at 6.5 µM; in the data active = inhibition above about 29%;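 also: 0% = agonist stimulated wells alone and 100% = agonist stimulated wells plus saturating reference antagonist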
# * marks the source's active call; other numbers are inactive results; . = no result shown; + = active, no number.
SMILES,TLR4-MyD88 BLA,TLR9-MyD88 block,NTR1 agonist,NOD2-RIPK2 inh,MC4R barr agon,MC4R antag cAMP,U2OS cAMP counter,MC4R cAMP antag
COC(=O)CNc1n[nH]c(=S)[nH]c1=O,8,-8,1,0,0,17,.,.
COc1ccc(/C=C2/C(=O)ON=C2C)cc1Br,.,7,2,-5,1,2,.,.
CC(C)(C)Nc1nc(Cl)nc(N(C#N)CN2C(=O)c3ccccc3S2(=O)=O)n1,19,1,13,9,-1,35*,25*,51*
COc1cccc(NC(=O)C2(C)CCN2Cc2ccccc2OC(F)F)c1 (stereo not drawn),.,.,.,4,-1,-3,.,.
CC(C)Nc1nc(Cl)nc(N(C#N)CN2C(=O)c3ccccc3S2(=O)=O)n1,.,-12,9,0,-2,46*,14*,37*
Cc1cc(NC(=O)CSc2nc3c(c(-c4cccnc4)c2C#N)CCC3)no1,2,-3,2,-1,3,47*,19*,57*
Cc1c(C(=O)Nc2ccccn2)oc2ccccc12,-2,-13,0,-4,0,-6,.,.
Cc1ccc(-c2nn(-c3ccccc3)cc2C=C2C(=O)CC(C)(C)CC2=O)cc1,-7,-2,46*,-11,2,31*,18*,23
CN1CCN(C(=O)/C=C/c2cn(-c3ccccc3)nc2-c2ccc3c(c2)OCCO3)CC1,-2,3,2,-4,-1,36*,7,23
O=C(NCc1ccc(S(=O)(=O)NC2CCCCC2)s1)c1ccccc1,.,0,2,-10,-1,2,.,.
O=C(NCC(=O)N1CCN(S(=O)(=O)/C=C/c2ccccc2)CC1)c1ccccc1F,-6,-4,0,-10,-2,-2,.,.
O=C(NCCN1CCC(n2c(=O)[nH]c3ccccc32)CC1)c1c(F)cccc1F,.,.,.,1,.,.,.,.
O=C(/C=C/c1ccccc1)N/C(=C/c1ccccc1)C(=O)NCCCO,-13,-2,0,-13,-2,1,.,.
CCOc1ccc(CNc2cccc(SC)c2)cc1,11,-7,0,-2,-2,3,.,.
CC(=O)c1cccc(S(=O)(=O)N2CCC(C(=O)OC3CCOC3=O)CC2)c1 (stereo not drawn),.,-11,5,-8,-1,40*,19*,57*
COC(=O)c1ccc(C2c3[nH]c4ccccc4c3C[C@H]3C(=O)N(C4CCN(Cc5ccccc5)CC4)CC(=O)N23)cc1 (stereo partly drawn),.,-3,3,3,-1,37*,6,22
O=C(CCCc1nc2ccccc2s1)NCc1cccnc1,-8,-13,-1,12,-1,29*,0,0
CCCC(=O)NC(NC(=S)Nc1ccc(N=Nc2ccccc2)cc1)C(Cl)(Cl)Cl (stereo not drawn),16,-2,18,-13,-3,29*,-1,16
FC(F)Oc1ccc(-n2cc(-c3ccc(Cl)cc3)[n+]3c2CCCCC3)cc1,.,-4,1,-6,-1,29*,-1,-5
CC(=O)Nc1ccccc1OCCOc1ccc(Br)cc1,3,-14,2,9,-1,36*,1,-4
Cc1ccc(NC(=O)c2cc(N3C(=O)C=CC3=O)ccc2Cl)cc1C,3,-13,0,-6,-2,57*,8,12
O=C1NC[C@@H](CCCCN2CCN(CCc3ccc(O)cc3)C(=O)C2=O)N(CCC2CCCCC2)C1=O,.,.,.,2,.,.,.,.
Cc1cccc(NC(=O)CCN2C(=O)c3cccc([N+](=O)[O-])c3C2=O)c1,.,-2,-1,0,-2,31*,16*,29*
O=C(COC(=O)CNC(=O)c1ccc(Cl)cc1Cl)NCc1ccco1,.,5,0,-8,-2,31*,11,43*
CCCCn1c(N)c(N(CCC(C)C)C(=O)CSc2nc3ccccc3n2C)c(=O)[nH]c1=O,.,5,.,-5,0,-4,.,.
SMILES,TLR4-MyD88 BLA,TLR9-MyD88 block,NTR1 agonist,NOD2-RIPK2 inh,MC4R barr agon,MC4R antag cAMP,U2OS cAMP counter,MC4R cAMP antag
C=C1CC2(CC(c3ccccc3)OC(c3ccccc3)C2)OC1=O (stereo not drawn),.,-5,.,2,-1,34*,21*,46*
CCOc1cc(/C=N/NC(=O)c2cc(-c3cccc(OC)c3)nc3ccccc23)ccc1O,.,.,1,-7,-1,18,.,.
COC(=O)CSc1ccc(C#N)c(SCC(=O)OC)c1,-10,2,-1,-7,-1,35*,17*,21
O=[N+]([O-])c1cc(S(=O)(=O)NCCN2CCOCC2)ccc1Cl,.,3,0,0,0,29*,5,17
CC(=O)c1cccc(Nc2ccc(Br)cc2)c1,.,.,.,3,.,.,.,.
O=C(CC1c2cc(F)ccc2C=C(c2ccsc2)N1c1ccc(C#CCCO)cc1)c1ccco1 (stereo not drawn),.,.,.,-11,.,.,.,.
Cc1ccc(Sc2cnccc2C#N)cc1,.,0,0,-6,1,20,.,.
O=C(CNC(=O)C(c1ccccc1)c1ccccc1)OCc1ccccc1,-9,-9,0,-3,0,30*,13,19
CC(C)c1ccc(C(C)NC(=O)C2CCCC2)cc1 (stereo not drawn),.,-4,1,8,0,2,.,.
COc1ccc([C@H]2CC(=O)C=C(/C=C/c3ccc(C(F)(F)F)cc3)C2)cc1,.,-4,3,-2,-1,-1,.,.
COC(=O)c1cc(C(=O)NCc2ccccc2)c(=O)[nH]c1C,-2,-3,0,-9,0,30*,3,7
Cn1cncc1C#Cc1c(C=O)[nH]c2ccccc12,.,-4,0,-15,0,-19,.,.
Cc1cc2c(N=NC(=O)CCc3ccccc3)c(O)[nH]c2cc1Br,10,1,14,-3,8,-18,.,.
CCN(CC)CCNC(=O)c1cc(-c2ccc(Br)s2)nc2ccccc12,.,8,2,-13,5,33*,7,-9
Cc1cccc(C(=O)NCC(=O)OCC(=O)c2ccc(Br)s2)c1,.,-9,1,-5,1,44*,33*,70*

# Source: PubChem BioAssay (several laboratories)
